Source: PubChem BioAssay (The Scripps Research Institute Molecular Screening Center)
Sampled rows, rich in hits. Any-hit rate of the full collection: about 2.5%.
SIAE inh – inhibitors of human sialic acid acetylesterase SIAE; SIAE FP-Rh probe binding, fluorescence polarization; Q9HAT2; 370,000 tested, 0.69% active; inhibition, % at 9.66 µM;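 active = inhibition above a cutoff: mean of compounds within the control limits plus 3 SD of those, cut at about 17% in these data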
TCR-CD3 inh – human TCR-CD3 binding inhibition; TAMRA-labeled TCR probe fluorescence, biochemical; inhibition, % at 9.4 µM; 360,000 tested, 0.37% active; AID 651800; in the data active = inhibition above about 19%;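 note: recombinant mutant TCR 2C K166C tagged with TAMRA read by polarization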
PRMT1 inh – PRMT1 (human) inhibition, primary screen; recombinant PRMT1, activity-based probe fluorescence polarization; 370,000 tested, 1.3% active; inhibition, % at 2.79 µM;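 active = inhibition above about 21% made by adding two undisclosed values, limit read from the data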
Target sequence (Q99873 whole entry, looked up): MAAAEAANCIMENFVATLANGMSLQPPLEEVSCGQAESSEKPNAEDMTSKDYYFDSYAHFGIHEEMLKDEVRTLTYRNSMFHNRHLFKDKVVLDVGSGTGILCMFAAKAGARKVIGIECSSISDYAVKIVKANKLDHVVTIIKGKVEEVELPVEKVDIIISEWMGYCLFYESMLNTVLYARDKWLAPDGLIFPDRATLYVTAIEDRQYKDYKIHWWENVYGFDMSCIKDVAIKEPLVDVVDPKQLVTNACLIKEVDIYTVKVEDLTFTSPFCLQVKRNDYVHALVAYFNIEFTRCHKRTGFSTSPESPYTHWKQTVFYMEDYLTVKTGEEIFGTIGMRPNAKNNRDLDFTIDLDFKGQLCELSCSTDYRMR
HTRA1 inhibitor – HTRA1 (human) protease inhibition | recombinant HTRA1, FP-rhodamine activity-based probe, fluorescence polarization | inhibition, % at 5.96 µM | 340,000 tested, 0.5% active | AID 504803; in the data active = inhibition above about 36%
ABHD4 inh – inhibits mouse alpha/beta hydrolase domain 4. purified mABHD4, FP-Rh probe fluorescence polarization. inhibition, % at 8.92 µM. 370,000 tested, 0.54% active. AID 720543;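 active = inhibition exceeding the mean over every tested compound plus 3 SD, cut at about 30% in these data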
Target sequence (Q8VD66 whole entry, looked up, the tested form may be a part): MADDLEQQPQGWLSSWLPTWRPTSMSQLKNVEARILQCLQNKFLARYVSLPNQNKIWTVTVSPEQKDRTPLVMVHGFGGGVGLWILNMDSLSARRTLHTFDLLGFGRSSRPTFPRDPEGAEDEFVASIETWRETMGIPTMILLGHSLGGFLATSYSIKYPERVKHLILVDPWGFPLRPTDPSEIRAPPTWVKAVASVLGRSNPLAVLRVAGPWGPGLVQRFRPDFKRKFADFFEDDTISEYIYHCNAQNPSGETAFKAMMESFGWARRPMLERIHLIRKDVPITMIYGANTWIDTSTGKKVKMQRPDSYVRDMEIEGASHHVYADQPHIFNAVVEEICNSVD
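Test system: mouse ABHD4 enzyme, wild type. Reagent: FP-Rh fluorescent activity-based probe, added after compound pre-incubation. Timing: pre-incubation 45 min, probe exposure 60 min, at 25 °C. Technique: FP readout, ex 525 nm / em 598 nm. Benchmarks: high control S159A mutant with DMSO, low control median of compound wells.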
PRMT1 inh conf – PRMT1 (human) inhibition, FP confirmation | shares compounds with PRMT1 inh | 3,300 tested, 42% active | inhibition, % at 2.79 µM | AID 687036 | recombinant His-PRMT1, activity-based probe fluorescence polarization;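 active = mean inhibition across replicates above the hit cutoff derived for the earlier primary screen, cut at about 22% in these data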
Of the large screens only hits and unclear results are named; the others gave an inactive call (follow-up assays come after a bar, where shown).

O=C(Nc1ccc2c(c1)OCO2)OC1CC2CC1[C@H]1CCCCN1[C@H]2Cc1ccccc1 (some centres undefined)	none (no result: TCR-CD3 inh, HTRA1 inhibitor)
COc1cc2cc(C(c3nnnn3C3CCCC3)N3CCCCC3)c(=O)[nH]c2cc1OC (centres undefined)	none
CCOC(=O)c1ccc(N2C(=O)CC(SCC(=O)Nc3ccc(S(N)(=O)=O)cc3)C2=O)cc1 (centres undefined)	PRMT1 inh 82 | PRMT1 inh conf 83
COC(=O)[C@]12C[C@H](CC(=O)NCCC(C)C)C(=O)N(Cc3ccc(Cl)cc3Cl)C1=C[C@H](COCc1ccccc1)O[C@@H]2C	none (no result: TCR-CD3 inh, HTRA1 inhibitor)
S=c1[nH]nc(COc2ccccc2)n1/N=C/c1ccc(Cl)cc1	none
CCn1nc(C)cc1-c1nnc(Sc2ncc([N+](=O)[O-])s2)n1C	PRMT1 inh 55 | PRMT1 inh conf 63
COc1ccccc1Nc1n[nH]c(=S)s1	PRMT1 inh 47 | PRMT1 inh conf inactive
O=C(O)CN1C(=O)C2C3CC(C2C1=O)C1C(c2ccccc2)c2sc(=O)[nH]c2SC31 (centres undefined)	PRMT1 inh 28.9 | PRMT1 inh conf 28.6
Cc1ccc(-n2c(SCC(=O)Nc3ccc(OCc4ccccc4)cc3)nnc2-c2ccccc2)cc1	none (no result: TCR-CD3 inh, HTRA1 inhibitor)
CCCc1cn(-c2ccc3c(c2)[C@]2(CC(=O)N(C)C2c2ccccc2)C(=O)N3CC(C)C)nn1 (some centres undefined)	none (no result: TCR-CD3 inh, HTRA1 inhibitor)
Cc1ccc(C(=O)/C=C/C(=O)O)cc1	PRMT1 inh 40 | PRMT1 inh conf 30
COc1cc(C)c(NC(=O)C(=S)NCCc2ccccc2)cc1C	PRMT1 inh 31 | PRMT1 inh conf 38
S=c1[nH]nc(COc2ccc(Cl)cc2)n1-c1ccc(Cl)cc1	PRMT1 inh 27.5 | PRMT1 inh conf inactive
O=S(=O)(c1sccc1Br)n1c(CN2CCOCC2)nc2ccccc21	none (no result: TCR-CD3 inh, HTRA1 inhibitor)
Nc1ccc2nc(-c3ccccc3)cnc2c1	PRMT1 inh 31 | PRMT1 inh conf 33
CN1CCCCC(NC(=O)c2ccccc2)C1=O (centres undefined)	none (no result: HTRA1 inhibitor)
C/C(=N\NS(=O)(=O)c1ccc(C(C)(C)C)cc1)c1ccccc1	none
O=C(NCC1CCN(C(=O)C(=O)c2cccs2)CC1)c1ccc2c(c1)OCO2	none (no result: HTRA1 inhibitor)
COCc1[nH]c(=S)c(C#N)cc1C(=O)OC	PRMT1 inh 35 | PRMT1 inh conf inactive
CN1/C(=C\C(=O)c2cccnc2)Sc2ccccc21	PRMT1 inh 31 | PRMT1 inh conf inactive
O=C(O)CN1C(=O)c2cccc3c(Br)ccc1c23	none
CCN(CC)C(=O)CC[C@H]1CC[C@]2(CCCN(c3ccccc3)C2)O1	none (no result: TCR-CD3 inh, HTRA1 inhibitor)
COc1ccc(-n2c(SCC(=O)Nc3cc(C)c(NC(=O)c4ccccc4)cc3OC)nnc2-c2ccco2)cc1	none (no result: TCR-CD3 inh, HTRA1 inhibitor)
O=C(NC(C(=O)N/N=C/c1ccccc1)c1n[nH]c(=O)c2ccccc12)c1ccccc1 (centres undefined)	none
O=C(NCC1CCCO1)c1cc(-c2ccco2)nc2ccccc12 (centres undefined)	PRMT1 inh 72.6 | PRMT1 inh conf inactive
C[C@@H]1OCN(C)[C@H]2C[C@H]3c4[nH]c5cccc(-c6ccccc6)c5c4CCN3C[C@@H]12	none (no result: TCR-CD3 inh, HTRA1 inhibitor)
C=CCNc1nnc(SC2CC(=O)N(c3ccc(OCCC)cc3)C2=O)s1 (centres undefined)	PRMT1 inh 67 | PRMT1 inh conf 66
Oc1ccc(N2CCN(Cc3ccc(OCCCN4CCCCC4)cc3)CC2)cc1	PRMT1 inh 28 | PRMT1 inh conf inactive
Cc1ccc(OCCOc2ccc(Cl)cc2Cl)c(Br)n1	none (no result: TCR-CD3 inh, HTRA1 inhibitor)
CCn1c(C)cc(/C=C2/NC(=O)N(CC(=O)Nc3cccc(C)c3)C2=O)c1C	none
O=C(Nc1nc(-c2ccco2)c(-c2ccco2)s1)c1c(F)cccc1Cl	PRMT1 inh 54 | PRMT1 inh conf inactive
Cc1ccccc1CNC(=O)C1CCC(CNS(=O)(=O)c2cccc3cccnc23)CC1 (centres undefined)	none (no result: TCR-CD3 inh, HTRA1 inhibitor)
CC(=O)Nc1ccc(S(=O)(=O)NNc2ccc([N+](=O)[O-])cc2)cc1	PRMT1 inh 32 | PRMT1 inh conf inactive
CCN(CC)c1ccc(N=C2C=CC(=O)C=C2NC(C)=O)cc1	PRMT1 inh 54.4 (no result: HTRA1 inhibitor) | PRMT1 inh conf inactive
CCNC(=O)CCc1nc(-c2ccc(C(C)C)cc2)no1	none (no result: TCR-CD3 inh, HTRA1 inhibitor)
CCOC(=O)c1ccc(NC(=O)c2c(NC(=O)CCC(=O)O)sc3c2CCCCC3)cc1	PRMT1 inh 44 (no result: HTRA1 inhibitor) | PRMT1 inh conf inactive
CCCCCCCCN1C(=O)[C@@H](CC(=O)N2CCN(C(=O)OCC)CC2)C[C@@]2(C(=O)OC)C1=C[C@H](C(C)(C)C)O[C@@H]2C	none (no result: HTRA1 inhibitor)
O=C(NC1CCCCN(Cc2ccc(OC(F)(F)F)cc2)C1=O)c1ccc2ccccc2c1 (centres undefined)	none (no result: TCR-CD3 inh, HTRA1 inhibitor)
CCOc1cc(N2CCOCC2)c(OCC)cc1NC(=O)c1ccc(-n2ccnc2)c([N+](=O)[O-])c1	none
CN(CCc1ccccc1)C(=O)c1ccc2c(c1)ncn2C1CCCCC1	none (no result: TCR-CD3 inh, HTRA1 inhibitor)
NC(=O)COC(=O)c1cc(-c2ccco2)nc2ccccc12	PRMT1 inh 28.4 | PRMT1 inh conf inactive
O=C(NNc1nc2cc3c(cc2s1)OCO3)c1cccc(F)c1	PRMT1 inh 32.8 | PRMT1 inh conf inactive
COc1ccc(C(=O)N2CCN=C2SC)cc1OC	none
COC(=O)c1ccccc1NC(=O)CSc1nnc(-c2ccncc2)o1	PRMT1 inh 33.9 | PRMT1 inh conf 45.1
Cc1ccc(CNC(=O)CSc2c3c(nc4cc(Cl)ccc24)CCCC3)o1	PRMT1 inh 59.8 | PRMT1 inh conf inactive
Cc1ccccc1C(=O)N[C@@H](Cc1cccnc1)C(=O)N1CCC[C@H]1C(=O)NCCc1ccccc1Cl	none (no result: HTRA1 inhibitor)
C/C(=N\Nc1nc(C)cc(C)n1)c1ccc(N2CCOCC2)cc1	none
Nc1ccc(Oc2ccc(F)cc2)nc1	PRMT1 inh 26.1 | PRMT1 inh conf inactive
O=C1CC(N2CCC(c3nc4ccccc4o3)CC2)C(=O)N1Cc1cccs1 (centres undefined)	PRMT1 inh 47 | PRMT1 inh conf inactive
Cc1ccc(S(=O)(=O)N2CCCC2C(=O)N2CCN(c3ccccc3)CC2)cc1 (centres undefined)	none (no result: TCR-CD3 inh, HTRA1 inhibitor)
O=C(Nc1nc(-c2ccco2)c(-c2ccco2)s1)c1ccc(F)cc1F	PRMT1 inh 34 | PRMT1 inh conf inactive
COc1ccc(-c2nc3cc(C)ccn3c2NC(=O)c2ccccc2OC)cc1	none
Cc1ccc(NC(=O)CN2C(=O)S/C(=C/c3ccc(-c4cc(C(=O)O)ccc4C)o3)C2=O)cc1C	PRMT1 inh 28 | PRMT1 inh conf inactive
C=CCN=C1NC(c2ccccc2C(F)(F)F)C(C(=O)OC)=C(C)N1Cc1ccccc1C(F)(F)F (centres undefined)	none (no result: HTRA1 inhibitor)
On1ccccc1=S	PRMT1 inh 88 | PRMT1 inh conf 88
O=[N+]([O-])c1ccccc1C=Nn1c(-c2cc(-c3ccccc3)n[nH]2)n[nH]c1=S	PRMT1 inh 41.9 (no result: TCR-CD3 inh, HTRA1 inhibitor) | PRMT1 inh conf inactive
NS(=O)(=O)c1ccc(CCNC(=O)c2ccc[nH]c2=S)cc1	PRMT1 inh 38.6 | PRMT1 inh conf inactive
CC(C)N1CCc2c(sc(NC(=O)C(F)(F)F)c2-c2nc3ccccc3s2)C1	PRMT1 inh 31.2 (no result: TCR-CD3 inh, HTRA1 inhibitor) | PRMT1 inh conf inactive
